Shown are actives, neighbours in structure and some others; about 11% of the full set was active somewhere.
Diaph act CS – compounds boosting diaphorase resazurin reduction – biochemical, uHTS, resorufin fluorescence, counter-screen for diaphorase-coupled primary assays, primary screen. Diaphorase/resazurin coupled assay, 16 min; active compounds read high; 1 = vehicle wells, 0 = NADH-free wells. activation factor at 20 µM. hit rate 0.005% among 190,000;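 active means diaphorase activity raised at least twofold by the compound at 20 µM; inactive means activation factor below 2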
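System – purified diaphorase enzyme from Clostridium kluyveri · Input – enzyme 0.07 U/mL final · Also added – final NADH 0.114 mM, resazurin 0.1 mM · Measured by – fluorescence of resorufin, 544 nm excitation, 590 nm emission · Timing – 16 min enzyme reaction, ambient temperature · Measure – resorufin increase flagging diaphorase activators or reducers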
G6PDH counter – L. mesenteroides G6PDH inhibitors, counter-screen for G6PDH-coupled screening assays, biochemical, Leuconostoc mesenteroides enzyme; glucose-6-phosphate dehydrogenase [Leuconostoc mesenteroides]; Purified L. mesenteroides G6PDH, diaphorase/resazurin coupled fluorescence, 45 min; inhibition, % at 5 µM; hit rate 0.12% among 200,000; AID 1020, 2008
L major viab – Leishmania major promastigote growth inhibition, primary screen; Leishmania major promastigotes, resazurin fluorescence viability; inhibition, % at 10 µM; hit rate 9% among 200,000; AID 1063, 2008;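 further: promastigotes grown with compound for 44 hours at 28 °C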
Diaph inh CS – diaphorase inhibitors and chemical oxidizers, primary screen, counter-screen for diaphorase-coupled primary assays, biochemical, uHTS, resorufin fluorescence; AID 1217, 2008; diaphorase resazurin-to-resorufin fluorescence, NADH, 16 min; bacterial (C. kluyveri) enzyme, not human; hit rate 0.69% among 190,000; inhibition, % at 20 µM;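 active means primary screen inhibition at 20 µM above a set limit, cut at about 50% in these data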
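Test system: diaphorase enzyme from Clostridium kluyveri; amount: diaphorase at 0.14 U/mL in enzyme working solution; detection: fluorescence of resorufin formed from resazurin, Ex 544/Em 590 nm; times: reaction incubation of 16 min at room temperature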
WT yeast gro inh – growth inhibition of WT strain, primary screen, mitochondrial fusion inhibitor project, WT and mutant strains, chemical genetic | inhibition, % at 10 µM | mitochondrial fusion phenotypic screen | hit rate 2.1% among 190,000; in the data active means inhibition above about 58%; tested in S. cerevisiae
Hits are given with their value; 0 = inactive; - = no result shown. Unless noted, no stated cut-off is given here; in the data, active means inhibition above about 50%; inactive means the rest.

SMILES	Diaph act CS	G6PDH counter	L major viab	Diaph inh CS	WT yeast gro inh
Cn1nc(C(F)(F)F)c(C#N)c1N1CCN(c2ccccc2F)CC1	0	0	0	0	0
CCCCOCP(=O)(CC)COCCCC	0	0	0	0	0
COc1cc(NC(=O)COc2ccc(-n3ccnc3)cc2)cc(OC)c1	0	0	0	0	0
Cc1c(Cl)cccc1Nc1nc(N)nc(CSc2nc3ccccc3s2)n1	0	0	0	0	72
CCOC(=O)c1nnn(-c2nonc2N)c1CS(=O)(=O)c1ccccc1	0	0	0	0	0
CCc1ccc(OCC(O)CN2CCC(CN3C(=O)c4cccc5cccc(c45)C3=O)CC2)cc1 (configuration not stated)	0	0	100.3	0	0
Cc1cc(NC(=O)COC(=O)c2oc3c(Cl)cccc3c2C)no1	0	0	0	0	0
Fc1ccc(Br)cc1C1C=C(c2ccc(Br)cc2)Nc2ncnn21 (configuration not stated)	0	0	0	0	0
O=C(NCc1cccnc1)/C(=C/c1ccc(-c2ccc(Cl)cc2)o1)S(=O)(=O)c1ccccc1	0	0	101	0	0
O=C(N/N=C/c1ccco1)/C(=C/c1cccc([N+](=O)[O-])c1)NC(=O)c1ccccc1	0	0	0	0	0
CCCc1cc(=O)oc2c(CN3CCOCC3)c(O)ccc12	0	0	0	0	0
CCOC(=O)c1nnn(CC(=O)N2N=C(c3cccc4ccccc34)CC2c2ccccc2)c1C(=O)OCC (configuration not stated)	0	0	52	0	0
CCCNC(=S)NNC(=O)c1cccs1	0	0	0	0	0
Cc1ccc(NC(=O)CN2C(=O)/C(=C3\SC(=S)N(C4CCS(=O)(=O)C4)C3=O)c3ccccc32)cc1 (configuration not stated)	0	0	90.6	0	0
CC(C)NC(=S)N/N=C/c1c[nH]c2ccccc12	0	0	66	0	0
CCOc1cc(/C=N\NC(N)=O)cc(Br)c1OC(C)C	0	0	0	0	0
CN=C1C([N+](=O)[O-])=CC=C2C1=NC1(CCCCC1)N2O	0	0	0	71.5	0
COc1cc(/C=N/Nc2nc3ccccc3[nH]2)ccc1O	0	0	80	0	0
CC(CCc1ccccc1)NCC(O)COc1ccccc1 (configuration not stated)	0	0	83	0	0
CCOC(=O)C1(CCc2ccccc2)CCN(Cc2ccc(OC)cc2)CC1	0	0	84.6	0	0
CCn1ncc(CN2CCCC(C(=O)c3cccc(OC(C)C)c3)C2)c1C (configuration not stated)	0	0	80	0	0
Cc1nc(N2CCN(Cc3ccc4c(c3)OCO4)CC2)c2oc3ccccc3c2n1	-	-	-	-	0
NS(=O)(=O)c1ccc(CCNC(=O)C2CCC(Cn3c(=S)[nH]c4ccccc4c3=O)CC2)cc1 (configuration not stated)	0	0	0	0	0
COc1cc(C(=S)N2CCCC2)cc(OC)c1O	0	0	0	0	0
O=C(N/N=C/c1ccccn1)c1ccc([N+](=O)[O-])cc1	0	0	55	0	0
SMILES	Diaph act CS	G6PDH counter	L major viab	Diaph inh CS	WT yeast gro inh
CC(C)c1cc(N2CCN(C(=O)c3ccco3)CC2)n2c(nc3ccccc32)c1C#N	0	0	52	0	0
CC(=C\C(=O)O)/C(=C/c1ccccc1)C(=O)O	0	0	0	0	0
COCCN(C(=S)Nc1cc(C)cc(C)c1)C(C)c1cccnc1 (configuration not stated)	0	0	95	0	0
Cc1oc2c(CN3CCCC3)c(O)ccc2c(=O)c1-c1ccccc1	0	0	0	0	0
COc1ccc(CCNc2nc(N3CCOCC3)nc(N3CCOCC3)n2)cc1OC	0	0	0	0	0
COc1ccc(C)cc1-n1nnnc1SCC1CCCCO1 (configuration not stated)	0	0	0	0	0
CCc1cccc(Nc2c([N+](=O)[O-])cc(C(=O)N3CC(=O)Nc4ccccc43)cc2[N+](=O)[O-])c1	0	0	79	0	0
CC1CCN(S(=O)(=O)c2ccc(Oc3ccc([N+](=O)[O-])cc3)cc2)CC1	0	0	0	0	61.5
CCN1CCCC1CNCc1ccccc1OCc1ccc(F)cc1 (configuration not stated)	0	0	100	0	0
CCOC(=O)COc1ccc2nsnc2c1	0	0	0	0	0
CCc1ccc(/C([O-])=C(/C(=S)NCCN2CCOCC2)[n+]2ccccc2)cc1	0	0	0	0	0
Cc1ccc(C(=O)CSc2nsc(C)c2C#N)cc1	0	0	0	0	0
CCN(CC)C(=O)Cn1cnc2sc(C(=O)Nc3cc(OC)c(OC)c(OC)c3)c(C)c2c1=O	0	0	0	0	0
O=C(Nc1ccccc1N1CCCCC1)c1ccccc1F	0	0	0	0	81
Cc1cc(C)c2nc(NNC(=O)c3cc(=O)c4ccccc4o3)sc2c1	0	0	0	67	0
COc1ccc(CCn2c(=N)c(C(=O)N3CCN(C)CC3)cc3c(=O)n4ccccc4nc32)cc1	0	0	88	0	0
O=C(Nc1ccc2c(c1)OCCO2)c1ccc(Br)s1	0	0	54	0	0
CC1=CC(C)(C)N(C(=O)c2ccccc2)c2ccc(C)cc21	0	0	0	0	0
Cc1conc1NC(c1cccs1)c1ccc2cccnc2c1O (configuration not stated)	0	0	98.9	0	0
Cc1cc(Cl)ccc1NC(=O)CCC(=O)N/N=C/c1cc([N+](=O)[O-])ccc1O	0	0	92	0	0
CCC(Sc1nc2ccccc2s1)C(=O)Nc1cc(C)on1 (configuration not stated)	0	0	67	0	0
Cc1ccc(C)c(S(=O)(=O)NCCCn2ccnc2)c1	0	0	0	0	0
Cc1oc2c(CN3CCCC3)c(O)ccc2c(=O)c1-c1ccc(Cl)cc1	0	0	97	0	0
O=C(N/N=C/c1sc2ccccc2c1O)c1cccc2ccccc12	0	0	86	0	0
CCOc1nc(SCCOc2ccccc2)nc(N(C)C)n1	0	0	0	0	0
CCCCOC(=O)Nc1ccc(S(=O)(=O)Nc2cc(C)nc(C)n2)cc1	0	0	0	0	0
CC(C)OC(=O)NCCOC(=O)Nc1ccccc1Cl	0	0	0	0	0
COc1cccc(-c2csc(N3CCN(CC(=O)NNC(=O)c4ccco4)CC3)n2)c1	0	0	0	0	0
CS/C(=N\S(=O)(=O)c1cccs1)Nc1ccc(Br)cc1F	0	0	0	0	0
Cc1cccc(-n2c(=S)[nH]c3sc4c(c3c2=O)CCc2ccccc2-4)c1	0	0	0	69.8	0

Compound activity: PubChem BioAssay, several laboratories
